Assay results taken from ChEMBL document CHEMBL1123981, “Arylpiperazine derivatives as high-affinity 5-HT1A serotonin ligands” (J Med Chem, 1988).

How the values were obtained:
Assay type in all cases: tissue-based
[1] = target: T1, 5-hydroxytryptamine receptor 1A (Rattus norvegicus) (UniProt P19327); experiment: Hill coefficient in rat brain 5-hydroxytryptamine 1A assay
T1 sequence (whole entry): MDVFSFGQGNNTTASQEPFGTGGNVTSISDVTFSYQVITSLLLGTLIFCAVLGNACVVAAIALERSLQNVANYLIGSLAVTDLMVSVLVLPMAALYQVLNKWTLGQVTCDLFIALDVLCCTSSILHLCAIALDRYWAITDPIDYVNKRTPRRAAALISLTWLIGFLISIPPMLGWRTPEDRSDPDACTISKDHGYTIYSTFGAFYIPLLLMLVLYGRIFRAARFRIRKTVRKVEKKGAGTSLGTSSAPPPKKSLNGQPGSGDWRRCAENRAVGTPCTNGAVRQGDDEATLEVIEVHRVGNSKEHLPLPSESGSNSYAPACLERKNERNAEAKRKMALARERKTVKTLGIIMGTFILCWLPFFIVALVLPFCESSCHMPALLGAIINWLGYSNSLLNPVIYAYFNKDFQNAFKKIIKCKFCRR

[2] = target: T2, 5-hydroxytryptamine receptor 1A (Rattus norvegicus, UniProt P19327); experiment: Evaluated for binding affinity towards 5-hydroxytryptamine 1A receptor in rat brain
T2 sequence (P19327 whole entry): T1 sequence (whole entry)

[3] = target: T2, 5-hydroxytryptamine receptor 1A; experiment: Binding affinity towards 5-hydroxytryptamine 1A receptor in rat brain
How it was run: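 Rat hippocampal membranes (male Sprague-Dawley, ca. 220 g), homogenized in 50 mM Tris-HCl/0.5 mM EDTA/10 mM MgSO4, washed, preincubated 15 min at 37 °C; 0.1 nM [3H]8-OH-DPAT with 4 mg wet tissue in Tris pH 7.7 with pargyline, ascorbate; eleven competitor concentrations; 37 °C 20 min; nonspecific with 1 μM 8-OH-DPAT; filtration, scintillation counting; Ki by Cheng–Prusoff.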

| Compound | Hill coefficient [1] | Ki [2] | Ki [3] |
| --- | --- | --- | --- |
| CC1(C)CC(=O)N(CCCCN2CCN(c3ncccn3)CC2)C(=O)C1 | 1 |  |  |
| c1ccc(C2CCNCC2)cc1 | 0.97 | 1520 nM |  |
| c1ccc2cc(N3CCNCC3)ccc2c1 | 1.02 | 2900 nM |  |
| c1ccc(N2CCNCC2)cc1 [PHENYLPIPERAZINE] | 0.95 | 380 nM |  |
| O=C1c2ccccc2C(=O)N1CCCCCN1CCN(c2ccccc2)CC1 | 0.91 | 8.5 nM |  |
| O=C1c2ccccc2C(=O)N1CCN1CCN(c2ccccc2)CC1 |  | > 10000 nM |  |
| c1cnc(N2CCNCC2)nc1 [2-PIPERAZIN-1-YL-PYRIMIDINE] | 0.95 | 1410 nM |  |
| CC(=O)NCCCCN1CCN(c2ccccc2)CC1 | 0.99 | 250 nM |  |
| O=C1c2ccccc2C(=O)N1CCCCN1CCN(c2ccccc2)CC1 | 0.99 | 10 nM |  |
| c1ccc2c(N3CCNCC3)cccc2c1 | 0.85 | 11 nM |  |
| COc1ccc(Cl)cc1N1CCNCC1 | 0.97 | 870 nM |  |
| O=C(NCCCCN1CCN(c2ccccc2)CC1)c1ccccc1 | 0.82 |  | 11 nM |
| O=C1c2ccccc2C(=O)N1CCCN1CCN(c2ccccc2)CC1 | 0.99 | 200 nM |  |
| COc1ccccc1N1CCN(CCCCNC(=O)c2ccccc2)CC1 | 0.88 | 2 nM |  |
| O=C1c2ccccc2C(=O)N1CCCCN1CCN(c2ncccn2)CC1 | 1.03 | 36 nM |  |
| NCCCCN1CCN(c2ccccc2)CC1 |  | > 6000 nM |  |
| Clc1cccc(N2CCNCC2)c1 [CHLOROPHENYLPIPERAZINE] | 0.91 | 130 nM |  |
| O=C1c2ccccc2C(=O)N1CCCCN1CCN(c2cccc3ccccc23)CC1 | 1.16 | 1 nM |  |
| FC(F)(F)c1cccc(N2CCNCC2)c1 | 0.97 | 175 nM |  |
| O=C(NCCCCN1CCN(c2ncccn2)CC1)c1ccccc1 | 0.79 | 60 nM |  |
| COc1ccccc1N1CCNCC1 | 0.88 | 68 nM |  |
